Laboratory results from ChEMBL document CHEMBL1914431, “Discovery of a novel series of nonacidic benzofuran EP1 receptor antagonists” (Bioorg Med Chem Lett, 2011).
Values after ≈ are worked out from the molar mass of the structure shown. Active and inactive are the calls of the source. The rule behind the calls is not given here.

Legend:
[1] = biological target: T1, Prostaglandin E2 receptor EP1 subtype (Homo sapiens, UniProt P34995); experiment: Displacement of [3H]PGE2 from human prostanoid EP1 receptor expressed in CHO-K1 cells after 30 mins by topcount liquid scintillation counting; format: cell-based
T1 sequence (P34995 whole entry): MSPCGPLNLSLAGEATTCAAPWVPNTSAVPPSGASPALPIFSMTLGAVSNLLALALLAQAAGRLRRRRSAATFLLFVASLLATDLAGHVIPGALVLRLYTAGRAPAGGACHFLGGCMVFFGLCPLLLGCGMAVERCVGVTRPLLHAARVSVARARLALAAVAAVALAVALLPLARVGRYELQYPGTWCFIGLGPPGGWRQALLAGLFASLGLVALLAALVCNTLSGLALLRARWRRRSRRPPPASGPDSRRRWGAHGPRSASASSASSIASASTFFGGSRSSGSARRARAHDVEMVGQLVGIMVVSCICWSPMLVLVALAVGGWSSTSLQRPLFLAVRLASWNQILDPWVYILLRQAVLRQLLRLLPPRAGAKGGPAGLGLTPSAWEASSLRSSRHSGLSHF
In short: (§1)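 Radioligand binding at the EP1 receptor. Either [3H]-GW875240X or [3H]-PGE2 is the displaced ligand. Values are pIC50, means of at least three experiments.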

[2] = biological target: T1, Prostaglandin E2 receptor EP1 subtype; experiment: Displacement of [3H]GW875240X from human prostanoid EP1 receptor expressed in CHO-K1 cells after 45 mins by topcount liquid scintillation counting; format: cell-based; in short: as §1
[3] = biological target: T1, Prostaglandin E2 receptor EP1 subtype; experiment: Antagonist activity at human recombinant EP1 receptor expressed in CHO-K1 cells assessed as inhibition of PGE2-mediated intracellular calcium mobilization by FLIPR method; format: functional, cell-based
[4] = biological target: T2, Prostaglandin E2 receptor EP3 subtype (Homo sapiens, UniProt P43115); experiment: Antagonist activity at human recombinant EP3 receptor expressed in CHO-K1 cells assessed as inhibition of PGE2-mediated intracellular calcium mobilization by FLIPR method; format: functional, cell-based
T2 sequence (P43115 whole entry): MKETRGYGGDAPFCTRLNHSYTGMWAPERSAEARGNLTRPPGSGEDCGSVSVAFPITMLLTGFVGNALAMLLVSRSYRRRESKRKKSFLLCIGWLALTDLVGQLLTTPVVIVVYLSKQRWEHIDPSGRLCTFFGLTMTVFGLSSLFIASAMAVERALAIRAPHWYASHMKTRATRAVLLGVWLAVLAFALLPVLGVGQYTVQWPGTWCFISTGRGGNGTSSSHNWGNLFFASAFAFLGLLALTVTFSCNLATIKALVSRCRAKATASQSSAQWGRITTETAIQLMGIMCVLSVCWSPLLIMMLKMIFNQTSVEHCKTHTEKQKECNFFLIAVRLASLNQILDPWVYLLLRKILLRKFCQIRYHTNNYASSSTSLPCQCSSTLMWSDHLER

Rattus norvegicus [5] = experiment: Analgesic activity in rat assessed as reversal of complete Freund's adjuvant-induced inflammatory pain at 30 mg/kg, po after 1 hr post dose relative to 10 mg/kg of celecoxib; format: functional, organism-based
In short: (§2)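 Rat CFA inflammatory pain model. Oral dosing in 1% methylcellulose. Hypersensitivity reversal is read by weight bearing, at 1 h post-dose. The 5 mg/kg study was also read at 3 h. Dose-response groups were 3, 10 and 30 mg/kg, or 1, 3 and 10 mg/kg, with ED50 derived. Celecoxib at 10 mg/kg po served as the standard.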

Liver microsomes = experiment: Intrinsic clearance in human liver microsomes; format: ADME, Microsome
[6] = Solubility of the compound in simulated gastric fluid after 1 hr; format: physicochemical
In short: (§3)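 Solubility is measured after 1 h in water, SGF, FaSSIF and FeSSIF, in µg/mL.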

[7] = Solubility of the compound in fasted state simulated intestinal fluid after 1 hr; format: physicochemical; in short: as §3
[8] = Solubility of the compound in fed state simulated intestinal fluid after 1 hr; format: physicochemical; in short: as §3
[9] = Lipophilicity, log D of compound at pH 7.4 by shake flask method; format: physicochemical; settings: buffer
In short: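 Log D is determined by the shake flask method at pH 7.4.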

P-gp [10] = experiment: Permeability across MDCK cells expressing p-gp; format: ADME, cell-based, Canis lupus familiaris; settings: dog, MDCK-MDR1; read-out: permeability
In short: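 MDCK cells. Passive permeability is reported as Pexact (nm/sec), and efflux ratio is used to assess Pgp substrate status.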

P-gp [11] = experiment: Efflux ratio of the compound in MDCK cells expressing p-gp; format: ADME, cell-based, Canis lupus familiaris; settings: dog, MDCK-MDR1
In short: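 MDCK cell monolayers were used to measure permeability. The efflux ratio is reported alongside exact permeability (Pexact, nm/sec) and was used to judge whether the compound is a Pgp substrate.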

Rattus norvegicus [12] = experiment: Analgesic activity in po dosed rat assessed as reversal of complete Freund's adjuvant-induced inflammatory pain after 1 hr post dose; format: functional; in short: as §2
[13] = Blood clearance in rat at 1 mg/kg, iv; format: ADME, organism-based; parameters: dose 1 mg/kg, route intravenous
[14] = Volume of distribution at steady state in rat at 1 mg/kg, iv; format: ADME, organism-based; parameters: dose 1 mg/kg, route intravenous; settings: in vivo, read-out: Vdss
[15] = Half life in rat at 1 mg/kg, iv; format: ADME, organism-based; parameters: dose 1 mg/kg, route intravenous; settings: in vivo
[16] = Oral bioavailability in rat at 3 mg/kg; format: ADME, organism-based; settings: in vivo
In short: (§4)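 Rat oral pharmacokinetics at 3 mg/kg in 1% (w/v) aqueous methylcellulose. Bioavailability and half-life are derived.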

[17] = Half life in rat at 3 mg/kg, po; format: ADME, organism-based; parameters: dose 3 mg/kg, route oral; settings: in vivo; in short: as §4
[18] = Drug level in blood of rat complete Freund's adjuvant-induced inflammatory pain model at 3 mg/kg, po after 1 hr; format: ADME, organism-based; parameters: dose 3 mg/kg, route oral; settings: read-out: Drug uptake
In short: (§5)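 Blood and brain samples are taken from CFA rats after oral dosing in 1% methylcellulose. Sampling is at 1 h post-dose, and at 3 h in the 5 mg/kg study. Concentrations are in µM or nM, n = 7 or n = 6 for blood and n = 3 for brain. The brain:blood ratio is calculated from the same rats.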

[19] = Drug level in blood of rat complete Freund's adjuvant-induced inflammatory pain model at 10 mg/kg, po after 1 hr; format: ADME, organism-based; parameters: dose 10 mg/kg, route oral; settings: read-out: Drug uptake; in short: as §5
[20] = Drug level in blood of rat complete Freund's adjuvant-induced inflammatory pain model at 30 mg/kg, po after 1 hr; format: ADME, organism-based; parameters: dose 30 mg/kg, route oral; settings: read-out: Drug uptake; in short: as §5
[21] = Drug level in brain of rat complete Freund's adjuvant-induced inflammatory pain model at 30 mg/kg, po after 1 hr; format: ADME, organism-based; parameters: dose 30 mg/kg, route oral; settings: read-out: Drug uptake; in short: as §5
[22] = Ratio of drug level in brain to blood in rat complete Freund's adjuvant-induced inflammatory pain model at 30 mg/kg, po after 1 hr; format: ADME, organism-based; parameters: dose 30 mg/kg, route oral; settings: read-out: BBR; in short: as §5
Rattus norvegicus [23] = experiment: Analgesic activity in rat assessed as reversal of complete Freund's adjuvant-induced inflammatory pain at 5 mg/kg, po after 1 hr post dose; format: functional, organism-based; parameters: dose 5 mg/kg; in short: as §2
Rattus norvegicus [24] = experiment: Analgesic activity in rat assessed as reversal of complete Freund's adjuvant-induced inflammatory pain at 5 mg/kg, po after 3 hrs post dose; format: functional, organism-based; parameters: dose 5 mg/kg; in short: as §2
[25] = Ratio of drug level in brain to blood in rat complete Freund's adjuvant-induced inflammatory pain model at 5 mg/kg, po after 3 hrs; format: ADME, organism-based; parameters: dose 5 mg/kg, route oral; settings: read-out: BBR; in short: as §5
Rattus norvegicus [26] = experiment: Analgesic activity in rat assessed as reversal of complete Freund's adjuvant-induced inflammatory pain at 10 mg/kg, po after 1 hr post dose; format: functional; in short: as §2
Blood = experiment: Fraction unbound in blood of po dosed rat complete Freund's adjuvant-induced inflammatory pain model; format: ADME, organism-based; settings: in vivo
Rattus norvegicus [27] = experiment: Analgesic activity in po dosed rat chronic joint pain model; format: functional
In short: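 Rat joint pain model of chronic inflammatory pain. Oral dosing b.i.d. at 1, 3, 10 and 30 mg/kg, or at 0.3, 1, 3 and 10 mg/kg. Reversal of hypersensitivity is scored, with statistical significance testing, and ED50 is calculated.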

[28] = Ratio of drug level in brain to blood in rat complete Freund's adjuvant-induced inflammatory pain model at 10 mg/kg, po after 1 hr; format: ADME, organism-based; parameters: dose 10 mg/kg, route oral; settings: read-out: BBR; in short: as §5
[29] = Drug level in brain of rat complete Freund's adjuvant-induced inflammatory pain model at 10 mg/kg, po after 1 hr; format: ADME, organism-based; parameters: dose 10 mg/kg, route oral; settings: read-out: Drug uptake; in short: as §5
Brain = experiment: Fraction unbound in brain of po dosed rat complete Freund's adjuvant-induced inflammatory pain model; format: ADME, organism-based; settings: in vivo

For `Cc1cc(C(=O)O)nn1Cc1cc(Cl)cn2cc(C(C)C)cc12`, the IC50 [1] was 126 nM.

In the case of `CO[C@H]1CC[C@H](NC(=O)c2cc(C)n(Cc3cc(Cl)cc4cc(C(C)C)oc34)n2)CC1`, the IC50 [2] is reported as 316 nM.

Work on `Cc1cc(-c2nc3ccccc3[nH]2)nn1Cc1cc(Cl)cc2cc(C(C)C)oc12` yielded an IC50 [1] of 50.1 nM.

For `Cc1cc(C(=O)O)nn1Cc1cc(Cl)cc2cc(-c3ccccc3)oc12`, the IC50 [2] was 2 nM.

`Cc1cc(C(=O)NC(C)C)nn1Cc1cc(Cl)cc2cc(-c3ccccc3)oc12` gave an IC50 [2] of 10 nM.

In the case of `Cc1cc(C(=O)O)nn1Cc1cc(Cl)cc2cc(C(C)C)oc12`, the Ki [3] is reported as 0.398 nM, the Ki [4] is reported as 1000 nM and the IC50 [1] is reported as 5.01 nM.

`Cc1cc(C(=O)O)nn1Cc1cc(Cl)cc2nc(C(C)C)cn12` showed an IC50 [1] greater than 1000 nM.

In the case of `Cc1cc(C(=O)NC2CCNCC2)nn1Cc1cc(Cl)cc2cc(C(C)C)oc12`, the IC50 [1] is reported as 794 nM.

In the case of `Cc1cc(C(=O)NN2CCOCC2)nn1Cc1cc(Cl)cc2cc(C(C)C)oc12`, the Activity (Rattus norvegicus [5]) is reported as “Active”, the IC50 [1] is reported as 50.1 nM and the CL (Liver microsomes) is reported as 1.1 mL/min/g. It also gave a solubility at 1 h [6] of 1 µg/mL (≈ 2.4 µM), a solubility at 1 h [7] of 5 µg/mL (≈ 12 µM) and a solubility at 1 h [8] of 71 µg/mL (≈ 170 µM). It also gave a logD [9] of 2.6, a Papp (P-gp [10]) of 67.1 ×10⁻⁶ cm/s and an efflux ratio (P-gp [11]) of 0.9. The ED50 (Rattus norvegicus [12]) was 14.7 mg/kg, the clearance [13] was 85 mL/min/kg and the Vd [14] was 3 L/kg. For the same compound, the half-life [15] was 0.5 h, the bioavailability [16] was 19% and the half-life [17] was 1.7 h. For the same compound, the concentration at 1 h [18] was 1.95 µM, the concentration at 1 h [19] was 5.61 µM and the concentration at 1 h [20] was 10.2 µM. For the same compound, the concentration at 1 h [21] was 11.3 µM, the Kp at 1 h [22] was 1.05 and the Activity (Rattus norvegicus [23]) was “Active”. For the same compound, the Activity (Rattus norvegicus [24]) was “inactive” and the Kp at 3 h [25] was 1.15.

For `Cc1cc(C(N)=O)nn1Cc1cc(Cl)cc2cc(-c3ccccc3)oc12`, the IC50 [2] was 5.01 nM.

For `Cc1cc(C(=O)NC[C@H]2CCCO2)nn1Cc1cc(Cl)cc2cc(-c3ccccc3)oc12`, the IC50 [2] was 6.31 nM.

With `Cc1cc(NC(=O)CC2CCNCC2)nn1Cc1cc(Cl)cc2cc(-c3ccccc3)oc12` the IC50 [2] was 63.1 nM.

`Cc1cc(C(=O)NC(C)(C)C)nn1Cc1cc(Cl)cc2cc(-c3ccccc3)oc12` gave an IC50 [2] of 10 nM, a logD [9] of 2.9 and an ED50 (Rattus norvegicus [12]) of 5 mg/kg. The clearance [13] was 28 mL/min/kg, the Vd [14] was 4.3 L/kg and the half-life [15] was 4.2 h. It also gave an Activity (Rattus norvegicus [26]) of 95%, a Fu (Blood) of 0.028% and an ED50 (Rattus norvegicus [27]) of 0.6 mg/kg. For the same compound, the Kp at 1 h [28] was 0.3, the concentration at 1 h [29] was 0.112 µM and the concentration at 1 h [19] was 0.381 µM. The Fu (Brain) was 0.017%.

Compound `Cc1cc(NC(=O)C2CCNCC2)nn1Cc1cc(Cl)cc2cc(-c3ccccc3)oc12` has an IC50 [2] of 100 nM.

`Cc1cc(C(=O)O)nn1Cc1cc(Cl)cn2nc(C(C)C)cc12` gave an IC50 [2] greater than 1000 nM.

Work on `Cc1cc(C(=O)O)nn1Cc1cc(Cl)cc2cc(C(C)(C)C)oc12` yielded an IC50 [2] of 63.1 nM.
